Results on 17 compounds are retold here after PubChem BioAssay.

The nature of assay [1]: OD615 S. cerevisiae growth inhibition, permissive medium, pilot counter-assay, permissive growth control for S. cerevisiae lifespan shortening project (AID 705;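 active means growth inhibition above 25% in both replicates, a cutoff set 3 SD above the mean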). The settings on record: OD615, 24 h, at 10 µM, hits give high values. A digest of the protocol: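 Material: engineered DeaD yeast; compound dosing: one dose 10 µM, DMSO 0.25% final; measure: yeast growth inhibition indicated by reduced 24 h OD615; detection: OD615 turbidity read; incubation: cells pre-grown 4 h, then 24 h compound exposure, 30 °C humidified; medium: permissive synthetic complete medium with raffinose and galactose carbon sources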

Assay [2] in a line: Restrictive medium S. cerevisiae growth inhibition, OD615, pilot screen of yeast lifespan reduction project, restrictive growth control (AID 706;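 active means growth inhibition above a set limit, 3 SD over mean compound inhibition, in both replicates, cut at about 43% in these data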;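 further: modified DeaD lifespan yeast strain shifted to restrictive glucose medium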). The conditions noted are these: OD615, 48 h, at 10 µM, hits give high values. The gist of the method: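 material = engineered S. cerevisiae DeaD strain | medium = glucose-based CSMM-D restrictive medium | times = 4 h pre-incubation, 48 h exposure at 30 °C | technique = OD615 absorbance reading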

Assay [3] is described as follows: viability gain of MRP-1-high H69AR cells under doxorubicin, pilot screen, MRP-1 activator project, CellTiter-Glo, duplicate (AID 807).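 Further: compound pretreatment 18-22 h then 72 h combined with doxorubicin; 0% = doxorubicin alone and 100% = vehicle without doxorubicin.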 The settings on record: H69AR viability with doxorubicin, CellTiter-Glo luminescence; at 10 µM; hits give high values. In general terms: Cellular ATP, detected with luciferase, serves as a proxy for viable cell number.
Assay [4] is described as follows: growth suppression of beta-catenin knockout HCT116, pilot screen, human colon tumor cells (AID 823;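 active means cell viability at or below a set limit in both duplicate runs, the limit being the all-compound median minus 4 SD, cut at about 23% in these data, passing the limit was not always enough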;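 further: 0% = wells killed by 20 µM Hyamine and 100% = untreated DMSO cell wells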). The conditions noted are these: CellTiter-Glo, 60 h, at 10 µM, hits give low values.
Assay [5] in a line: growth suppression of PTEN-deleted HCT116, pilot screen, cell-based, HCT116 clonal line, CellTiter-Glo (AID 824;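 active means viability at or below 27.92% in each of two runs, the all-compound median minus 4 SD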;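 further: 0% = 20 µM Hyamine control and 100% = vehicle cell control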). The settings on record: 60 h, at 10 µM, hits give low values.
A short description of assay [6]: inhibitors of the yeast RAM network, pilot screen, dse1pr::URA3 reporter, 5-FOA selection (AID 869;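 active means inhibition over a set limit, the all-compound mean plus 3 SD, in both replicate runs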;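 further: 0% = DMSO wells with no growth and 100% = 10 µM 1-NA-PP1 with full growth; RAM network block rescues cells from 5-FOA so hits raise OD615 growth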). The settings on record: S. cerevisiae dse1pr::URA3 5-FOA growth, OD615, 2 d; at 10 µM; hits give high values; strain carries analog-sensitive mutant Cbk1 kinase.
Assay [7] is described as follows: RAM signaling pathway blockade in yeast – S. cerevisiae, Pdr1DBD-CYC8 efflux-inhibited sensitized strain, primary screen (AID 1298;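 active means RAM network inhibition above 8.4% in each of two replicates, 3 SD over the compound average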;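 further: 0% = DMSO untreated cells without growth and 100% = 10 µM 1-NA-PP1 full growth; higher means more yeast growth rescued from 5-FOA killing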). The settings on record: S. cerevisiae cbk1-as DSE1-URA3 strain, 5-FOA growth OD615, 2 d; at 50 µM; hits give high values.

Values without a mark were called inactive. Records with an inconclusive call do not appear. Calls of active or inactive are those of the source.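 How the source made its calls, unless noted: active means viability increase at or above a cutoff of the median across tested compounds plus 3 SD (cut at about 8.5% in these data, passing the limit was not always enough); inconclusive means some gains above the cutoff, reason not given; inactive means the rest.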

The term viability denotes a read-out of living cells in per cent, often relative to untreated cells. Broadly, the inhibition is the relative decrease from the control value, in per cent. Regarding `COC(=O)C1=C(C)NC(=O)NC1c1cn(-c2ccccc2)nc1-c1cccs1` (centres undefined), the growth inhibition in assay [1] was 1.5%; in assay [2], 7.83%. In addition, the viability increase in assay [3] is -1.94%. Besides, the figures for the viability in assay [4] and in assay [5] were 85.6% and 82.4%, respectively. Also, in assay [6], the inhibition is 2.37%. Further, the RAM network inhibition in assay [7] was 5.72%.

`COc1ccc(-c2nnc(COc3ccc4ccccc4c3)o2)cc1OC`: the growth inhibition was -7.47% in assay [1] and -22.7% in assay [2]. The viability increase in assay [3] was -0.12%. For the same compound, the viability is 99.7% in assay [4] and 91.6% in assay [5]. For the same compound, the inhibition in assay [6] is 1.22%. In addition, the RAM network inhibition in assay [7] was 8.07%.

Take `O=S(=O)(NCC(c1cccnc1)N1CCN(c2ccc(F)cc2)CC1)c1ccc(F)cc1` (centres undefined): the growth inhibition in assay [1] is -0.55%; in assay [2] it was -0.65%. In addition, in assay [3], the viability increase was -2.52%. The viability in assay [4] is 87.4%; in assay [5], 84.5%. The inhibition in assay [6] was 4.02%. The RAM network inhibition in assay [7] is 4.9%.

Take `COc1ccc(N(CC(=O)NCc2cccnc2)S(=O)(=O)c2c(C)nn(C)c2C)cc1`: the growth inhibition is -19.9% in assay [1] and -19.4% in assay [2]. For the same compound, the viability increase in assay [3] was -1.49%. Besides, the viability in assay [4] was 98.5%; in assay [5], 95.2%. Also, the inhibition in assay [6] was 1.57%. In addition, in assay [7], the RAM network inhibition is 7.6%.

For `CC1=C(C(=O)OC2CCCCC2)C(c2ccco2)n2ncnc2N1` (centres undefined), the figures for the growth inhibition in assay [1] and in assay [2] were -9.02% and 4.91%, respectively. In addition, the viability increase in assay [3] is -1.43%. Besides, the viability was 90.7% in assay [4] and 88.8% in assay [5]. The inhibition in assay [6] was 1.47%. For the same compound, the RAM network inhibition in assay [7] is 5.64%.

Turning to `COc1ccc(OC)c(C2CC(=O)c3c([nH]c(C(=O)OC(C)C)c3C)C2)c1` (centres undefined), the growth inhibition in assay [1] was -9.82%; in assay [2], -21.9%. Besides, the viability increase in assay [3] is -7.46%. Also, the viability was 15.2% (active) in assay [4] and 14.8% (active) in assay [5]. Also, in assay [6], the inhibition was 1.69%. In addition, the RAM network inhibition in assay [7] was 0.97%.

On to `CCN(Cc1ccccc1)S(=O)(=O)c1ccc(S(=O)(=O)N2CCN(CCC#N)CC2)cc1`, for which the growth inhibition in assay [1] is -8.36%; in assay [2] it was -8.88%. Moreover, in assay [3], the viability increase was -4.88%. Further, the viability in assay [4] is 90.7%; in assay [5] it was 83.9%. The inhibition in assay [6] was 1%. In addition, in assay [7], the RAM network inhibition is 5.6%.

As for `CC(C)Cc1ccc(C#N)c(SCC(N)=O)n1`, the growth inhibition in assay [1] was -8.16%; in assay [2] it was -9.82%. The viability increase in assay [3] is -2.54%. Further, the viability was 97.2% in assay [4] and 92.1% in assay [5]. In addition, the inhibition in assay [6] was 2.18%. The RAM network inhibition in assay [7] was 3.19%.

As to `Cn1c(NC(=O)c2ccc3c(c2)OCO3)cc(=O)n(C)c1=O`, the growth inhibition in assay [1] was -5.14%; in assay [2] it was -2.67%. In addition, in assay [3], the viability increase is 0.04%. Besides, the values for the viability in assay [4] and in assay [5] were 98.5% and 92.3%, respectively. For the same compound, in assay [6], the inhibition is 1.05%. For the same compound, the RAM network inhibition in assay [7] was -2.06%.

As to `CCOC(=O)c1ccn(-c2nc(-c3ccco3)cc(C(F)(F)F)n2)n1`, the values for the growth inhibition in assay [1] and in assay [2] were -8.11% and 6.16%, respectively. Also, the viability increase in assay [3] is 1.27%. The viability is 106% in assay [4] and 97.8% in assay [5]. Besides, the inhibition in assay [6] is -0.505%. Further, the RAM network inhibition in assay [7] was 4.89%.

Consider `CCc1ccccc1N1CSC2=C(C#N)C(c3ccccc3F)CC(=O)N2C1` (centres undefined), for which the figures for the growth inhibition in assay [1] and in assay [2] were -2.74% and 35.3%, respectively. For the same compound, in assay [3], the viability increase is -7.03%. Besides, the figures for the viability in assay [4] and in assay [5] were 78.8% and 76.5%, respectively. The inhibition in assay [6] is 0.905%. For the same compound, the RAM network inhibition in assay [7] is 4.09%.

For `Cc1c(C(=O)NCc2ccc3c(c2)OCO3)oc2ccc(S(=O)(=O)N3CCC(C)CC3)cc12`, the growth inhibition is -11.5% in assay [1] and -16.7% in assay [2]. Moreover, the viability increase in assay [3] was 0.73%. The viability in assay [4] is 74.7%; in assay [5], 73%. Further, in assay [6], the inhibition was 2.39%. The RAM network inhibition in assay [7] is 11.2%.

On to `Cc1cc(C(F)(F)F)nc(NCc2ccc(F)cc2)n1`, for which the growth inhibition in assay [1] is -1.39%; in assay [2], -13%. Besides, the viability increase in assay [3] is -1.57%. The viability in assay [4] was 90.5%; in assay [5], 86.7%. For the same compound, in assay [6], the inhibition was 1.39%. For the same compound, the RAM network inhibition in assay [7] is 0.79%.

Take `CCCOc1ccccc1C1NC(=O)NC(C)=C1C(=O)OCCOC(C)C` (centres undefined): the figures for the growth inhibition in assay [1] and in assay [2] were -12.9% and -13.2%, respectively. In assay [3], the viability increase was -2.17%. Moreover, the viability in assay [4] is 89.5%; in assay [5] it was 91.4%. The inhibition in assay [6] is 0.325%. In addition, the RAM network inhibition in assay [7] is 5.61%.

Turning to `CCn1c2ccccc2c2cc(NC(=O)C3CCN(S(=O)(=O)c4cccs4)CC3)ccc21`, the growth inhibition in assay [1] was -8.9%; in assay [2], -16.2%. Further, in assay [3], the viability increase was -5.99%. Further, the viability in assay [4] is 59.3%; in assay [5], 66.2%. For the same compound, the inhibition in assay [6] is 0.19%. Besides, the RAM network inhibition in assay [7] is 4.66%.

As to `Cc1nc2cc(-c3cccc(F)c3)nn2c(C)c1CCC(=O)N1CCN(c2ccccn2)CC1`, the growth inhibition in assay [1] is -0.315%; in assay [2], 3.5%. In addition, the viability increase in assay [3] is -1.74%. In addition, the viability in assay [4] is 87.2%; in assay [5], 77.1%. The inhibition in assay [6] was 0.32%. The RAM network inhibition in assay [7] is 4.65%.

`O=C(O)COc1ccc(Br)cc1/C=N/O`: the growth inhibition in assay [1] is 5.41%; in assay [2] it was 3.78%. In addition, the viability increase in assay [3] was -2.11%. The viability in assay [4] is 92.7%; in assay [5] it was 85.4%. Moreover, the inhibition in assay [6] is 0.975%. In addition, the RAM network inhibition in assay [7] is 2.5%.
